What is called IC50 is the midpoint of a concentration-inhibition curve.

Test [1] concerns MOLT-4. The experiment in a line: Induction of mitochondrial membrane potential loss in human MOLT4 cells at 5 uM measured after 48 hrs by Rh123 dye-based flow cytometric analysis (reference value: 9.6%). Type of test: functional. Put shortly: (§1)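 Cells seeded in 6-well plates 2-4 h, then 48 h with compound; Rh-123 1 µM added for the final half hour; cells centrifuged, washed twice in PBS, resuspended in PBS, and Ψm loss quantified by flow cytometry as percentage of cells.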

In test [2] the test system is THP-1. The experiment in a line: Cytotoxicity against human THP1 cells assessed as growth inhibition at 10 uM after 48 hrs by MTT assay. The settings on record: THP-1, 48 h, read-out: GI. Type of test: functional. In outline: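 MTT assay, 48 h exposure; adherent lines seeded 12 h and suspension lines 4 h before compound. Media: RPMI-1640/10% FCS (THP-1, HL-60, Colo-205, Caco-2, A549), DMEM/10% FCS (A549, MIAPaCa-2, MCF-7). MTT 4 h, formazan dissolved in DMSO, absorbance 570 nm. Mean ± S.D of three experiments in triplicate; SAHA 5 µM reference.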
(Tetrazolium assays rely on reduction of a dye to a coloured formazan, in cell work by metabolically active cells.)

The test system of test [3] is HL-60. The experiment in a line: Induction of mitochondrial membrane potential loss in human HL60 cells assessed as intact mitochondrial membrane potential at 1 uM measured after 48 hrs by Rh123 dye-based flow cytometric analysis (reference value: 91.3%). It counts as functional. Put shortly: as §1
(In general: A flow cytometer gives signals particle by particle.)

The subject of test [4] is MOLT-4. In words: Induction of reactive oxygen species in human MOLT4 cells at 0.125 uM measured after 48 hrs by H2DCFDA dye-based flow cytometric analysis (reference value: 1.1%). It counts as functional.
In test [5] the test system is HL-60. The experiment in a line: Induction of autophagy in human HL60 cells assessed as acidic vacuole formation in cytoplasm at 10 uM after 48 hrs by acridine orange dye-based fluorescent microscopic analysis. It counts as functional, cell-based. In outline:
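Cells treated 48 h with a range of compound concentrations, SAHA 1.0 µM as positive control; acridine orange 1 µg/ml added 15 min before end at 37°C; cells washed in PBS and acidic vacuoles viewed by fluorescence microscopy.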

Test [6] concerns THP-1. The experiment in a line: Antimigratory activity in human THP1 cells at 10 uM after 48 hrs by wound healing assay. Type of test: functional, cell-based. Put shortly:
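THP-1 cells seeded at high density, attached overnight; monolayer scratched with a pipette tip, debris removed by PBS washes, then test compound added after wounding. Incubated 48 h under standard culture conditions (37°C, 5% CO2); wound images taken at various intervals from time zero.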

Test [7] has as its system HL-60. The experiment in a line: Induction of mitochondrial membrane potential loss in human HL60 cells at 1 uM measured after 48 hrs by Rh123 dye-based flow cytometric analysis (reference value: 5.6%). It counts as functional. Put shortly: as §1
The test system of test [8] is HL-60. In words: Induction of mitochondrial membrane potential loss in human HL60 cells at 5 uM measured after 48 hrs by Rh123 dye-based flow cytometric analysis (reference value: 5.6%). Type of test: functional. In outline:
as §1

In test [9] the test system is COLO 205. In words: Cytotoxicity against human COLO205 cells assessed as growth inhibition after 48 hrs by MTT assay. It counts as functional, cell-based. The note with it: COLO 205, 48 h.
For test [10], the system named is HL-60. The experiment in a line: Induction of DNA damage in human HL60 cells by comet assay. It counts as functional, cell-based. Put shortly: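 Alkaline comet assay on HL-60 cells in 0.5% low-melting agarose; lysis 2 h cold (2.5 M NaCl, 100 mM Na2EDTA, 10 mM Tris, pH 10, plus 1% Triton X-100); electrophoresis pH>13, 24 V, 300 mA, 40 min; neutralised pH 7.5, ethidium bromide stained; about 100 cells scored by image analysis, dim light.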

The source made the active and inactive calls. No cut-off for these calls is given here.

`O=C(CCCCCCC(=O)Nc1ccccc1CN1CC[C@H](O)C1)NO`: the Activity in test [1] is 57.5%; in [3], 90.4%; in test [4] it was 1.3%; in test [7], 6.2%; in test [8], 12.1%; in test [10], “Dose-dependent effect”. Moreover, the inhibition of growth at 10 µM in test [2] amounted to 94%. Further, the outcome in test [5] and in test [6] was Active. Besides, in [9], the IC50 worked out at 600 nM.

Values taken from ChEMBL document CHEMBL4049428, “Exploring Derivatives of Quinazoline Alkaloid l-Vasicine as Cap Groups in the Design and Biological Mechanistic Evaluation of Novel Antitumor Histone Deacetylase Inhibitors” (J Med Chem, 2017).
